Laboratory results reported in ChEMBL document CHEMBL1146686, “Phenolic thiazoles as novel orally-active neuroprotective agents” (Bioorg Med Chem Lett, 2004).
pIC50: −log10 of the molar value.

Species: Rattus norvegicus
Test: Compound tested to inhibit (LPO) lipid peroxidation was determined in rat brain microsomes
Format: functional
How it was run: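 Rat brain microsomes; lipid peroxidation induced by Fe2+. Antioxidant activity read as reduction of malondialdehyde formed from unsaturated fatty acid peroxidation.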

Compound | pIC50
Cc1cc(C(C)(C)C)c(O)c(C(C)(C)C)c1 [BUTYLATED HYDROXYTOLUENE] | 4.52
CC1=NN(c2ccccc2)C(=O)C1 [EDARAVONE] | 4.49
